Measured values taken from ChEMBL document CHEMBL1133619, “Use of an additional hydrophobic binding site, the Z site, in the rational drug design of a new class of stronger trypanothione reductase inhibitor, quaternary alkylammonium phenothiazines” (J Med Chem, 2000).
Several values for one entry are separate records, joined by “and”; a condition that tells them apart may be missing. Equal entries are not always repeated. Activity calls are given as the source filed them. The rule behind the calls is not given here.

What was measured:
[1] = biological target: T1, Trypanothione reductase (Trypanosoma cruzi, UniProt P28593); assay: (§1) Inhibitory activity against Trypanosoma cruzi trypanothione reductase
[2] = biological target: T1, Trypanothione reductase; assay: as §1; remark: listed apart in the source
Method in brief: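 T. cruzi TR, isolated enzyme (3 µg/mL), assayed at 25 °C in 0.02 M HEPES pH 7.25 with 0.15 M KCl, 1 mM EDTA and 0.1 mM NADPH. (ZCGdmapa)2 substrate was used at 0.24, 0.12, 0.06 or 0.03 mM, and Ki was fitted as linear competitive.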

[3] = test system: Trypanosoma brucei; assay: Antiparasitic activity against Trypanosoma brucei; assay type: functional; settings: read-out: ED50 (the source's name)
[4] = test system: Trypanosoma brucei; assay: Activity against Trypanosoma brucei.
[5] = biological target: T2, Glutathione reductase, mitochondrial (Homo sapiens, UniProt P00390); assay: Inhibitory activity against Human Erythrocyte glutathione reductase (GR).
T2 sequence (P00390 whole entry): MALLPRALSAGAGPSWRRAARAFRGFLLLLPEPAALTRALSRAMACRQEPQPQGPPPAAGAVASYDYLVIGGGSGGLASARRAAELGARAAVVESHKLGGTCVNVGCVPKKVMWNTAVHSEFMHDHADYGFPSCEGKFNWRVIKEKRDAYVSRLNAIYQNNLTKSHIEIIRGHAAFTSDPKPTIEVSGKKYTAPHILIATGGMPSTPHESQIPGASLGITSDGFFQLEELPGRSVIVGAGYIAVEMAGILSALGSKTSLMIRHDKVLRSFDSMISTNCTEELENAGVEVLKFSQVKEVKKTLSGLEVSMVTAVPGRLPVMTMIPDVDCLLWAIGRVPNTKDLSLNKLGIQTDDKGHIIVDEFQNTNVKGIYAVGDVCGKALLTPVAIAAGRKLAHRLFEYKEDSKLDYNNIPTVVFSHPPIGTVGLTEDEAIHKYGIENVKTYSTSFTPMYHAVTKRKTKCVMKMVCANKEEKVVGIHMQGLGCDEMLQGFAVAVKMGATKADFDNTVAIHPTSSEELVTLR

[6] = biological target: T3, Glutathione reductase, mitochondrial (Homo sapiens) (UniProt P00390); assay: Compound at 1 mM was tested for the inhibition of human erythrocyte glutathione reductase; No inhibition
T3 sequence (whole entry): T2 sequence (P00390 whole entry)

[7] = test system: Trypanosoma cruzi; assay: Antiparasitic activity against Trypanosoma cruzi at the dose of 1 uM; assay type: functional
[8] = test system: Trypanosoma cruzi; assay: Antiparasitic activity against Trypanosoma cruzi.; assay type: functional; settings: read-out: ED50 (the source's name)
[9] = test system: Trypanosoma cruzi; assay: Antiparasitic activity against Trypanosoma cruzi at the dose of 3 uM; assay type: functional

T1 sequence (P28593 whole entry): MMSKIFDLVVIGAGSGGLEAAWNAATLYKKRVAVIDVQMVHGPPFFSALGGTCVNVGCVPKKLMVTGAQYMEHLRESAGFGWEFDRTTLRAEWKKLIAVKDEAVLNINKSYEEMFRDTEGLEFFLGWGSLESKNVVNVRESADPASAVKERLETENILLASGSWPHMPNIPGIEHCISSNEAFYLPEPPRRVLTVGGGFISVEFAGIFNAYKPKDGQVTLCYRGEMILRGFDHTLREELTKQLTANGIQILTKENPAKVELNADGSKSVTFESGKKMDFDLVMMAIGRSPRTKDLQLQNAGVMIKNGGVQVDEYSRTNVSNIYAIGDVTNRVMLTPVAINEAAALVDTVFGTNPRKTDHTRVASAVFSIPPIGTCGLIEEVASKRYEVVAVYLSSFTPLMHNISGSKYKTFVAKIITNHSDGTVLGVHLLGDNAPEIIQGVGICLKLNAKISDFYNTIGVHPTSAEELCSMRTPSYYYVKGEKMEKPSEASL

| SMILES | IC50 [1] [µM] | Ki [2] [µM] | EC50 [3] | other results |
| --- | --- | --- | --- | --- |
| C[N+](C)(CCCN1c2ccccc2Sc2ccc(Cl)cc21)CC(=O)C12CC3CC(CC(C3)C1)C2 | 12.8 | 1.23 |  |  |
| Cc1ccc(C[N+](C)(C)CCCN2c3ccccc3Sc3ccc(Cl)cc32)cc1C | 3.9 | 0.47 |  |  |
| C[N+](C)(CCCN1c2ccccc2Sc2ccc(Cl)cc21)Cc1c(F)c(F)c(F)c(F)c1F | 10 | 1.67 | 1.48 µg/mL and 2.55 µM |  |
| C[N+](C)(CCCN1c2ccccc2Sc2ccc(Cl)cc21)CC(=O)c1ccc2ccc3cccc4ccc1c2c34 |  |  |  | ED50 [4]: 0.475 µg/mL |
| C[N+](C)(CCCN1c2ccccc2Sc2ccc(Cl)cc21)CC1CCCCC1 | 10.5 | 2.3 | 0.159 µg/mL and 320 nM | Ki [5]: 2000 µM |
| Cc1ccc(C[N+](C)(C)CCCN2c3ccccc3Sc3ccc(Cl)cc32)cc1 | 10.8 | 1.8 | 0.205 µg/mL and 410 nM |  |
| COc1ccc2c(C[N+](C)(C)CCCN3c4ccccc4Sc4ccc(Cl)cc43)cc(=O)oc2c1 | 2.95 | 0.56 | 3.11 µg/mL and 5.28 µM |  |
| C[N+](C)(CCCN1c2ccccc2Sc2ccc(Cl)cc21)Cc1ccccc1 | 8.02 | 1.3 |  |  |
| C[N+](C)(CCCN1c2ccccc2Sc2ccc(Cl)cc21)Cc1ccc(Cl)cc1 | 12.7 | 1.7 | 0.675 µg/mL and 1.41 µM | Ki [5]: 2200 µM |
| C[N+](C)(C)CCCN1c2ccccc2Sc2ccc(Cl)cc21 | 28 | 1.1 |  |  |
| C[N+](C)(CCCN1c2ccccc2Sc2ccc(Cl)cc21)Cc1ccc(OCc2ccccc2)cc1 | 10.4 | 0.47 | 0.191 µg/mL and 350 nM |  |
| CN(C)CCCN1c2ccccc2Sc2ccc(Cl)cc21 |  |  |  | NI [6]: inactive |
| C[N+](C)(CCCN1c2ccccc2Sc2ccc(Cl)cc21)Cc1ccc2ccccc2c1 | 9.3 | 1.55 | 0.068 µg/mL and 120 nM |  |
| CC(C)(C)c1ccc(C[N+](C)(C)CCCN2c3ccccc3Sc3ccc(Cl)cc32)cc1 | 4.1 | 0.68 | 0.023 µg/mL and 42 nM | inhibition at 1 µM [7]: 59.2%; EC50 [8]: < 1 µM; inhibition at 3 µM [9]: 66.2% |
| C[N+](C)(CCCN1c2ccccc2Sc2ccc(Cl)cc21)Cc1ccc(Cl)c(Cl)c1 | 0.78 | 0.12 | 0.546 µg/mL and 1.07 µM |  |
| COc1cc(C[N+](C)(C)CCCN2c3ccccc3Sc3ccc(Cl)cc32)cc(OC)c1 | 5.4 | 0.77 |  |  |
| C[N+](C)(CCCN1c2ccccc2Sc2ccc(Cl)cc21)Cc1ccc(Br)cc1 | 11.9 | 1.5 | 0.508 µg/mL and 900 nM |  |
| Cc1cc(C(=O)C[N+](C)(C)CCCN2c3ccccc3Sc3ccc(Cl)cc32)ccc1Cl | 8.6 | 1.43 | 0.159 µg/mL and 280 nM |  |
| C[N+](C)(CCCN1c2ccccc2Sc2ccc(Cl)cc21)Cc1ccc([N+](=O)[O-])cc1.[Cl-] | 17.9 | 2.98 | 0.348 µg/mL and 650 nM |  |
| C[N+](C)(CCCN1c2ccccc2Sc2ccc(Cl)cc21)Cc1cccc(Cl)c1 | 6.6 | 2.4 | 0.245 µg/mL and 470 nM |  |
| C[N+](C)(CCCN1c2ccccc2Sc2ccc(Cl)cc21)C(c1ccccc1)c1ccccc1 | 1.2 | 0.71 | 0.035 µg/mL and 62 nM |  |
